Assay results reported in PubChem BioAssay AID2204 (Vanderbilt High Throughput Screening Facility, 2009).

What was measured:
Test in all cases: ACh EC20 potentiation across mAChRs – cell-based, calcium flux, selectivity assay for M5 allosteric modulator project, profiling panel (AID 2204)
Settings in all cases: CHO-K1 mAChR panel, Fluo-4 calcium flux
[1] = target: Muscarinic acetylcholine receptor M5 (Homo sapiens) (UniProt P08912)
In short: (§1)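 Material: Transfected CHO-K1 cell lines | Medium: HBSS buffer, pH 7.4, with 2.5 mM probenecid, 20 mM HEPES | Reagent: Acetylcholine at submaximal EC20 concentration | Times: 1.5 min compound pre-incubation, 50 s agonist exposure, 25 °C | Signal: Intracellular calcium mobilization measurement | Read-out basis: EC50, variable-slope fit of baseline-normalized percent maximal acetylcholine response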

[2] = target: Muscarinic acetylcholine receptor M3 (Homo sapiens) (UniProt P20309)
Chain of Muscarinic acetylcholine receptor M3 (Homo sapiens) (P20309 whole entry, looked up): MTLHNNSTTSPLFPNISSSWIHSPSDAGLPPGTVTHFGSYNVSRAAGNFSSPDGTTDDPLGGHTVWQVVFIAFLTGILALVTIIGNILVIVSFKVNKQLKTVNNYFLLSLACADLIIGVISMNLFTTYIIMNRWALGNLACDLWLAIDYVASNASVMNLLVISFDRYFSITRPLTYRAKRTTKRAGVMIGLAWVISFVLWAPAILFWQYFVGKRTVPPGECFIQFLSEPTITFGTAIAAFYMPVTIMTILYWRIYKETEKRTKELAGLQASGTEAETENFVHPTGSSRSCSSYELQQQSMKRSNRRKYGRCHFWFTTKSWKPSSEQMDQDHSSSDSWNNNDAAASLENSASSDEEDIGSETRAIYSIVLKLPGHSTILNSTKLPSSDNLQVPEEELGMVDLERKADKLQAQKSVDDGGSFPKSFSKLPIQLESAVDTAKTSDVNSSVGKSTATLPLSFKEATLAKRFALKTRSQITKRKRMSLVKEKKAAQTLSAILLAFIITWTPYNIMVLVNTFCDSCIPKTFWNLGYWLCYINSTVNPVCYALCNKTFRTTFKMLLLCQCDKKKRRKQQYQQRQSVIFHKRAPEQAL
In short: as §1

[3] = target: Muscarinic acetylcholine receptor M1 (Rattus norvegicus) (UniProt P08482)
Chain of Muscarinic acetylcholine receptor M1 (Rattus norvegicus) (P08482 whole entry, looked up): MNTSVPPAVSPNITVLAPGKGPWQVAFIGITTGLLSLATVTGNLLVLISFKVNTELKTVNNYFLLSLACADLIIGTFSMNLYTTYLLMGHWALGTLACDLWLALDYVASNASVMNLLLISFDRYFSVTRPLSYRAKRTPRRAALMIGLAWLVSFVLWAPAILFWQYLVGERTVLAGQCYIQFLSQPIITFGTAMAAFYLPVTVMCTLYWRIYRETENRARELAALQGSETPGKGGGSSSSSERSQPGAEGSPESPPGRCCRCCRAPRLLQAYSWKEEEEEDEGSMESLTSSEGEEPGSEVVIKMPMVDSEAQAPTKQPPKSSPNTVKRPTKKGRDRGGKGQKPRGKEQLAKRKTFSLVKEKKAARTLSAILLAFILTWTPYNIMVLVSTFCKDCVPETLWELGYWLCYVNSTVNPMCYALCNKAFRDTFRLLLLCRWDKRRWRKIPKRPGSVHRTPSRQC
In short: as §1

Chain of Muscarinic acetylcholine receptor M5 (Homo sapiens) (P08912 whole entry, looked up): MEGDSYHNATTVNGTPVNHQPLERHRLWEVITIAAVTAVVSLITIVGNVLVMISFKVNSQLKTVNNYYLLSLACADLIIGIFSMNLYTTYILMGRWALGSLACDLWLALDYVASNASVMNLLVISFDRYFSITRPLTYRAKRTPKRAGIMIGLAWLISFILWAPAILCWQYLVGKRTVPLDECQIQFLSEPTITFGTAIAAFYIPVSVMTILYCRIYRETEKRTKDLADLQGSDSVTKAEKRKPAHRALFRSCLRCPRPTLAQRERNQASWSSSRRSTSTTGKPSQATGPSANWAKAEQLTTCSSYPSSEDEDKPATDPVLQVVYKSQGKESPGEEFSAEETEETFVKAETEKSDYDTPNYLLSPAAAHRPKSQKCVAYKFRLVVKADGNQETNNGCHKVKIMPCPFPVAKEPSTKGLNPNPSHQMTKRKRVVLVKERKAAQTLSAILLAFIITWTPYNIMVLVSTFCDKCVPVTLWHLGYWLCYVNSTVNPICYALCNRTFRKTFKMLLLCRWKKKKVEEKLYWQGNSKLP

O=C1C(=O)N(Cc2ccc(-c3ccc(F)nc3)cc2)c2ccc(OC(F)(F)F)cc21
EC50 [1]: 3.59 µM

COc1ccc(CN2C(=O)C(=O)c3ccc(OC(F)(F)F)cc32)cc1
EC50 [2]: 10.3 µM
EC50 [1]: 5.68 µM

O=C1C(=O)N(Cc2ccc(-c3ccccc3)cc2)c2cc(OC(F)(F)F)ccc21
EC50 [2]: 3.07 µM
EC50 [1]: 2.65 µM

COc1ccc(CN2C(=O)C(=O)c3cc(OC(F)(F)F)ccc32)cc1
EC50 [2]: 109 µM
EC50 [1]: 1.16 µM

O=C1C(=O)N(Cc2ccc(Oc3ccccc3)cc2)c2ccc(OC(F)(F)F)cc21
EC50 [1]: 1.92 µM

O=C1C(=O)N(Cc2ccc(-c3ccc(Cl)nc3)cc2)c2ccc(OC(F)(F)F)cc21
EC50 [1]: 4.83 µM

O=C1C(=O)N(Cc2ccc(-c3ccsc3)cc2)c2ccc(OC(F)(F)F)cc21
EC50 [1]: 2.77 µM

O=C1C(=O)N(Cc2ccc(-c3ccccc3)cc2)c2ccc(OC(F)(F)F)cc21
EC50 [1]: 2.66 µM

Cn1cc(-c2ccc(CN3C(=O)C(=O)c4cc(OC(F)(F)F)ccc43)cc2)cn1
EC50 [1]: 3.26 µM

COc1ccccc1-c1ccc(CN2C(=O)C(=O)c3cc(OC(F)(F)F)ccc32)cc1
EC50 [1]: 3.86 µM

O=C1C(=O)N(Cc2ccc(Br)cc2)c2ccccc21
EC50 [3]: 6.04 µM
EC50 [2]: 6.38 µM
EC50 [1]: 4.08 µM
